ChEMBL document CHEMBL2146382, “Cytotoxic and antineoplastic activity of timosaponin A-III for human colon cancer cells” (J Nat Prod, 2011)
Active and inactive are the calls of the source. The rule behind the calls is not given here.

Experiments:
HCT-15 [1] = assay: Cell cycle arrest in human HCT15 cells assessed as accumulation at G2/M phase at 20 uM after 12 hrs using propidium-iodide staining by flow-cytometry (reference value: 15.7 %); assay type: functional
HCT-15 [2] = assay: Antineoplastic activity against human HCT15 cells xenografted in nude BALB/c mouse assessed as inhibition of Ki-67 expression at 2 mg/kg, ip 3 times a week for 4 weeks by immunohistochemical analysis; assay type: functional, organism-based; design: dose 2 mg/kg
Outline: (§1)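 HCT-15 cells (2 × 10^6 in 200 μL medium) implanted subcutaneously in flanks of BALB/c-nu (nu/nu) mice; dosing began at ca. 80 mm3 tumours; groups of five, randomized. 2 or 5 mg/kg given ip three times weekly in ethanol–cremophor–H2O (0.5:0.5:99), vehicle controls; caliper volume (3.14·L·W·H/6) three times weekly for 30 days; Ki-67 immunohistochemistry on tumour sections (1:250, 4 °C overnight, DAB, hematoxylin counterstain).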

HCT-15 [3] = assay: Cell cycle arrest in human HCT15 cells assessed as accumulation at sub-G1 phase at 10 uM after 24 hrs using propidium-iodide staining by flow-cytometry (reference value: 6.5 %); assay type: functional
HCT-15 [4] = assay: Cell cycle arrest in human HCT15 cells assessed as accumulation at G0/G1 phase at 20 uM after 12 hrs using propidium-iodide staining by flow-cytometry (reference value: 44.4 %); assay type: functional
HCT-15 [5] = assay: Induction of apoptosis in human HCT15 cells assessed as increase in caspase-3 expression at 5 to 20 uM by Western blot analysis; assay type: functional, cell-based
Outline: (§2)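 HCT-15 cells in RPMI/10% FBS exposed to test compound at various concentrations; lysates quantified by BCA, 30–50 μg protein run on 10% SDS-PAGE, transferred to PVDF, blocked 1 h in 5% milk/PBST, primary antibodies overnight at 4 °C, HRP anti-mouse IgG 1:1500 for 3 h at room temperature, ECL detection.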

[6] = Growth inhibition of human […] cells; assay type: cell-based
Outline: (§3)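 SRB assay: cells at 5 × 10^4 cells/mL were exposed to a concentration series for 3 days, fixed with 10% TCA and stained with sulforhodamine B. Survival was expressed as % of solvent-treated control and IC50 taken by nonlinear regression of % survival versus concentration. Media held 10% heat-inactivated FBS plus antibiotics: RPMI (HCT-15, HCT 116, HT-29), RPMI with 25 mM HEPES (SW480, SW620), DMEM (MRC-5, Hs68). Cultures were kept at 37 C, 5% CO2.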

HCT-15 [7] = assay: Cell cycle arrest in human HCT15 cells assessed as accumulation at G0/G1 phase at 10 uM after 24 hrs using propidium-iodide staining by flow-cytometry (reference value: 37.0 %); assay type: functional
HCT-15 [8] = assay: Cell cycle arrest in human HCT15 cells assessed as accumulation at G0/G1 phase at 5 uM after 12 hrs using propidium-iodide staining by flow-cytometry (reference value: 44.4 %); assay type: functional
HCT-15 [9] = assay: Induction of apoptosis in human HCT15 cells assessed as increase in caspase-8 expression at 5 to 20 uM by Western blot analysis; assay type: functional, cell-based
Outline: (§4)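 HCT-15 cells (RPMI, 10% heat-inactivated FBS, antibiotics-antimycotics, 37 C, 5% CO2) exposed to compound. Cells lysed, protein measured by BCA, 30-50 μg per lane resolved on 10% SDS-PAGE and electroblotted to PVDF. Membranes blocked 1 h in 5% nonfat milk/PBST, probed with primary antibodies overnight at 4 C, then HRP anti-mouse IgG 1:1500 for 3 h at room temperature. Detection by ECL; β-actin antibody available.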

HCT-15 [10] = assay: Cell cycle arrest in human HCT15 cells assessed as accumulation at G2/M phase at 10 uM after 12 hrs using propidium-iodide staining by flow-cytometry (reference value: 15.7 %); assay type: functional
HCT-15 [11] = assay: Cell cycle arrest in human HCT15 cells assessed as accumulation at sub-G1 phase at 20 uM after 24 hrs using propidium-iodide staining by flow-cytometry (reference value: 6.5 %); assay type: functional
HCT-15 [12] = assay: Cell cycle arrest at M phase in human HCT15 cells assessed as decrease in cyclin B1 level at 5 to 20 uM after 12 to 24 hrs by Western blot analysis; assay type: functional, cell-based; outline: as §2
HCT-15 [13] = assay: Antineoplastic activity against human HCT15 cells xenografted in nude BALB/c mouse assessed as tumor growth inhibition at 2 to 5 mg/kg, ip 3 times a week for 4 weeks; assay type: functional, organism-based; outline: as §1
HCT-15 [14] = assay: Induction of apoptosis in human HCT15 cells assessed as increase in caspase-3 expression after 12 to 24 hrs by Western blot analysis; assay type: functional, cell-based; outline: as §2
HCT-15 [15] = assay: Cell cycle arrest in human HCT15 cells assessed as accumulation at G0/G1 phase at 10 uM after 12 hrs using propidium-iodide staining by flow-cytometry (reference value: 44.4 %); assay type: functional
HCT-15 [16] = assay: Cell cycle arrest at G0/G1 phase in human HCT15 cells assessed as decrease in c-Myc expression at 5 to 20 uM after 24 hrs by Western blot analysis; assay type: functional, cell-based; outline: as §2
HCT-15 [17] = assay: Cell cycle arrest in human HCT15 cells assessed as increase in cyclin E expression at 5 to 20 uM after 12 to 24 hrs by Western blot analysis; assay type: functional, cell-based; outline: as §2
HCT-15 [18] = assay: Cell cycle arrest in human HCT15 cells assessed as accumulation at S phase at 10 uM after 12 hrs using propidium-iodide staining by flow-cytometry (reference value: 34.7 %); assay type: functional
HCT-15 [19] = assay: Cell cycle arrest at […] phase in human HCT15 cells assessed as cyclin A down regulation at 5 to 20 uM after 12 to 24 hrs by Western blot analysis; assay type: functional, cell-based; outline: as §2
HCT-15 [20] = assay: Cell cycle arrest in human HCT15 cells assessed as accumulation at S phase at 20 uM after 24 hrs using propidium-iodide staining by flow-cytometry (reference value: 34.1 %); assay type: functional
HCT-15 [21] = assay: Antineoplastic activity against human HCT15 cells xenografted in nude BALB/c mouse assessed as inhibition of rate of tumor size at 5 mg/kg, ip 3 times a week for 4 weeks relative to control; assay type: functional; conditions: HCT-15, ip, 672 h, route intraperitoneal; outline: as §1
HCT-15 [22] = assay: Cell cycle arrest in human HCT15 cells assessed as accumulation at sub-G1 phase at 5 uM after 24 hrs using propidium-iodide staining by flow-cytometry (reference value: 6.5 %); assay type: functional
HCT-15 [23] = assay: Cell cycle arrest in human HCT15 cells assessed as accumulation at G2/M phase at 20 uM after 24 hrs using propidium-iodide staining by flow-cytometry (reference value: 22.4 %); assay type: functional
HCT-15 [24] = assay: Cell cycle arrest at G0/G1 phase in human HCT15 cells assessed as suppression of Rb ser807/811 phosphorylation at 5 to 20 uM after 12 to 24 hrs by Western blot analysis; assay type: functional, cell-based; outline: as §2
SW480 = assay: Growth inhibition of human SW480 cells; assay type: functional, cell-based; outline: as §3
HCT-15 [25] = assay: Induction of apoptosis in human HCT15 cells assessed as suppression of procaspase-9 expression at 5 to 20 uM after 12 to 24 hrs by Western blot analysis; assay type: functional, cell-based; outline: as §4

C[C@H]1CC[C@@]2(OC1)O[C@H]1C[C@H]3[C@@H]4CC[C@@H]5C[C@@H](O[C@@H]6O[C@H](CO)[C@H](O)[C@H](O)[C@H]6O[C@@H]6O[C@H](CO)[C@@H](O)[C@H](O)[C@H]6O)CC[C@]5(C)[C@H]4CC[C@]3(C)[C@H]1[C@@H]2C [TIMOSAPONIN AIII]
Activity (HCT-15 [1]): 41.8%
Activity (HCT-15 [2]): Active
Activity (HCT-15 [3]): 6.4%
Activity (HCT-15 [4]): 12.2%
Activity (HCT-15 [5]): Active
IC50 [6]: > 50 µM
Activity (HCT-15 [7]): 47.9%
Activity (HCT-15 [8]): 52.2%
Activity (HCT-15 [9]): Active
Activity (HCT-15 [10]): 24.2%
Activity (HCT-15 [11]): 39.7%
Activity (HCT-15 [12]): Active
TGI (HCT-15 [13]): Active
Activity (HCT-15 [14]): Active
Activity (HCT-15 [15]): 43.2%
Activity (HCT-15 [16]): Active
Activity (HCT-15 [17]): Active
Activity (HCT-15 [18]): 18.4%
Activity (HCT-15 [19]): Active
Activity (HCT-15 [20]): 17%
inhibition in vivo at 5 mg/kg (HCT-15 [21]): 37.3%
Activity (HCT-15 [22]): 7.2%
Activity (HCT-15 [23]): 0%
Activity (HCT-15 [24]): Active
IC50 (SW480): 13.1 µM
Activity (HCT-15 [25]): Active
